We go through 12 compounds from ChEMBL document CHEMBL1126728, “Synthesis and biochemical evaluation of the CBI-PDE-I-dimer, a benzannelated analog of (+)-CC-1065 that also produces delayed toxicity in mice” (J Med Chem, 1993).

Experiment [1] deals with L1210. Description: In vitro cytotoxicity against mouse leukemia L1210 cells was determined. It is filed as functional, cell-based. The method, boiled down: (§1)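 L1210 mouse leukemia cells in RPMI 1634 supplemented with 5% fetal calf serum, 0.075% sodium bicarbonate, penicillin and streptomycin. Drug added to cultures at about 5 × 10^3 cells/mL, incubated 3 days at 37 °C. Cell number counted with a Coulter counter; IC50 in nM, run side by side with the corresponding CPI analog.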

Experiment [2] concerns Mus musculus. Description: Median day of death (MDD) in normal (Non tumor bearing) mice treated with a single i.v. dose at 25 ug/kg. In kind it is functional. The method, boiled down: (§2)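 Non-tumor-bearing mice got one intravenous injection in a vehicle of 2% DMA, 10% Emulphor EL-620P and 88% sterile water. Survival was followed for 90 days, which ended the experiment. Six mice per dose group; the value is the median day of death. Deaths after more than 28 days counted as delayed.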

In experiment [3] the test system is Mus musculus. Description: Median day of death (MDD) in normal (Non tumor bearing) mice treated with a single i.v. dose at 50 ug/kg. In kind it is functional. The method, boiled down: as §2
In experiment [4] the test system is Mus musculus. Kind of experiment: in vivo percent increase in lifespan (ILS) at the optimum dose in L1210 cells. It is filed as functional. The method, boiled down:
(§3)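 L1210 leukemia, passaged in syngeneic DBA/2 female mice, was implanted i.p. at 10^6 cells/mouse on day 0; one i.v. dose on day 1 (2% DMA/10% Emulphor EL-620P/88% water); 6 mice per group; dose-response run. Optimal dose = greatest efficacy with ≤15% drug-related deaths. %ILS = (median survival treated/median survival vehicle control − 1) × 100, counting long-term survivors.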

Experiment [5] deals with Mus musculus. Description: Optimum antitumor dose (OD) against L1210 mouse leukemia cells implanted intraperitoneally in CD2F1 mice. It is filed as functional. The method, boiled down:
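L1210 cells passaged in DBA/2 female mice, implanted ip (10^6 cells/mouse) in CD2F1 mice, 6 per group, on day 0. Single iv dose 24 h later (day 1) in 2% DMA, 10% Emulphor EL-620P, 88% sterile water; dose response run. Optimum dose (µg/kg) is the dose giving greatest ILS (median survival) with ≤15% drug-related deaths.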

The subject of experiment [6] is Mus musculus. Kind of experiment: Median day of death (MDD) in normal (Non tumor bearing) mice treated with a single i.v. dose at 200 ug/kg. It is filed as functional. The method, boiled down:
as §2

In experiment [7] the test system is Mus musculus. Kind of experiment: Median day of death (MDD) in normal (Non tumor bearing) mice treated with a single i.v. dose at 400 ug/kg. It is filed as functional. The method, boiled down: as §2
Experiment [8] deals with Mus musculus. Description: Optimum antitumor dose (OD) against L1210 mouse leukemia cells implanted intraperitoneally in CD2F1 mice (Highest dose tested). It is filed as functional. The method, boiled down: as §3
Experiment [9] concerns Mus musculus. Kind of experiment: Median day of death (MDD) in normal (Non tumor bearing) mice treated with a single i.v. dose at 100 ug/kg. In kind it is functional. The method, boiled down: as §2
Experiment [10] deals with L1210. Description: In vitro cytotoxicity against mouse leukemia L1210 cells. In kind it is functional, cell-based. The method, boiled down:
as §1

A word on the IC50: it is the concentration that inhibits the measured activity by half. In general, ILS refers to the gain in survival time of treated over control animals, in per cent. Lower therefore signals little gain in survival.

With `O=C1C=C2N(C(=O)c3cc4ccccc4[nH]3)CC3C[C@]23c2ccccc21` (single isomer, unassigned; (-)), the IC50 in [1] came out at 12 nM.
Take `COc1c(O)c2c(c3cc(C(=O)N4CCc5c4c(O)c(OC)c4[nH]c(C(=O)N6C[C@H]7C[C@@]78C6=CC(=O)c6[nH]cc(C)c68)cc54)[nH]c13)CCN2C(N)=O` [(+)-CC-1065]: the MDD amounted to 42 in experiment [2] and 41 in [3].
Take `O=C(Nc1ccc2[nH]c(C(=O)N3CC4C[C@@]45C3=CC(=O)c3ccccc35)cc2c1)c1cc2ccccc2[nH]1` (single isomer, unassigned; (+)): the IC50 in experiment [1] is 0.006 nM. Also, in experiment [4], the ILS was 67%. Also, the OD in experiment [5] was 0.1 mg/kg. For the same compound, the MDD in experiment [6] was determined as 7.
With `COc1c(O)c2c(c3cc(C(=O)N4CCc5c4c(O)c(OC)c4[nH]c(C(=O)N6CC7C[C@]78C6=CC(=O)c6ccccc68)cc54)[nH]c13)CCN2C(N)=O` (single isomer, unassigned; (-)), in experiment [1], half-maximal inhibition (IC50) required 0.01 nM. Moreover, the ILS in [4] came to 6%. Besides, the OD in [5] was 0.2 mg/kg. The compound further returned an MDD in experiment [7] of 5.
As for `CC(=O)N1CC2C[C@]23C1=CC(=O)c1ccccc13` (single isomer, unassigned; (-)), in experiment [1], half-maximal inhibition (IC50) was put at 70 nM.
The same measure, in the same setting: to `OC1=CC2=NCC3C[C@@]23c2ccccc21` (some centres not stated) belongs 230 nM.
`Cc1c[nH]c2c1[C@@]13CC1CN(C(=O)c1cc4cc(NC(=O)c5cc6ccccc6[nH]5)ccc4[nH]1)C3=CC2=O` (some centres not stated): the ILS in experiment [4] stood at 83%. In [5], this compound returned an OD of 0.1 mg/kg. In experiment [6], this compound had an MDD of 3.
On to `O=C(Nc1ccc2[nH]c(C(=O)N3CC4C[C@]45C3=CC(=O)c3ccccc35)cc2c1)c1cc2ccccc2[nH]1` (single isomer, unassigned; (-)), for which, in experiment [1], half-maximal inhibition (IC50) was put at 0.3 nM. In addition, in [4], the ILS worked out at 50%. Moreover, in [8], the OD stood at 1.6 mg/kg.
Turning to `COc1c(O)c2c(c3cc(C(=O)N4CCc5c4c(O)c(OC)c4[nH]c(C(=O)N6CC7C[C@@]78C6=CC(=O)c6ccccc68)cc54)[nH]c13)CCN2C(N)=O` (some centres not stated), half-maximal inhibition in experiment [1] (IC50) was put at 0.02 nM. For the same compound, the ILS in experiment [4] is listed as 28%. The OD in experiment [5] came to 0.2 mg/kg. Besides, the MDD in experiment [9] stood at 41; in experiment [6] it was 38; in experiment [2], 48; in [7], 5; in [3] it was 42.
Consider `O=C1C=C2N(C(=O)c3cc4ccccc4[nH]3)CC3C[C@@]23c2ccccc21` (single isomer, unassigned; (+)), for which, in experiment [1], the IC50 came to 0.1 nM. For the same compound, in experiment [4], the increase in life span (ILS) is recorded as 50%. Also, the OD in experiment [5] was found to be 0.8 mg/kg.
On to `CC(=O)N1CC2C[C@@]23C1=CC(=O)c1ccccc13` (single isomer, unassigned; (+)), for which, in [1], the midpoint of inhibition, the IC50, lay at 5 nM.
For `OC1=CC2=NCC3C[C@]23c2ccccc21` (some centres not stated), half-maximal inhibition in experiment [10] (IC50) required 6600 nM.
